This is an account of results in ChEMBL document CHEMBL1687823, “PA-824 exhibits time-dependent activity in a murine model of tuberculosis” (Antimicrob Agents Chemother, 2011).

The nature of data set [1]: Elimination half life in BALB/c mouse up to 1456 mg/kg, po administered as single dose. The class given is ADME, organism-based. The arrangement: route oral. As to conditions: in vivo, read-out: beta t1/2 (converted). Put shortly: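 Uninfected 6-week female BALB/c mice received single oral gavage doses of 3–1,458 mg/kg as a cyclodextrin-micelle suspension. Three mice per time point were bled by cardiac puncture under isoflurane at 0.5–120 h. Serum levels were measured by validated HPLC-UV (standards 0.20–50 µg/ml).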

In data set [2] the test system is Mycobacterium tuberculosis. The data set can be described thus: fT>MIC for >= 1 log reduction in CFU count in Mycobacterium tuberculosis H37Rv in using simulated dose of at 400 mg assessed as time during compound concentration exceeds MIC of 0.03125 ug/ml assuming 5% unbound compound concentration by one compartment human pharmacokinetic model. It is filed as functional. The method in brief:
(§1)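 A one-compartment PK model was fitted to human data to get median parameters. It simulated steady-state total and free concentrations for 100, 200 or 400 mg once daily, assuming 5, 7, 10 or 15% unbound drug. Free T>MIC was computed against MICs of 0.03125–0.25 µg/ml and compared with the mouse-derived T>MIC target for 1-log10 kill.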

For data set [3], the system named is Mycobacterium tuberculosis. The data set can be described thus: fT>MIC for >= 1 log reduction in CFU count in Mycobacterium tuberculosis H37Rv in using simulated dose of at 400 mg assessed as time during compound concentration exceeds MIC of 0.03125 ug/ml assuming 7% unbound compound concentration by one compartment human pharmacokinetic model. The class given is functional. Put shortly:
as §1

The subject of data set [4] is Mycobacterium tuberculosis. The data set can be described thus: fT>MIC for >= 1 log reduction in CFU count in Mycobacterium tuberculosis H37Rv in using simulated dose of at 200 mg assessed as time during compound concentration exceeds MIC of 0.03125 ug/ml assuming 10% unbound compound concentration by one compartment human pharmacokinetic model. It is filed as functional. Put shortly: as §1

The test system of data set [5] is Mycobacterium tuberculosis. The data set can be described thus: fT>MIC for >= 1 log reduction in CFU count in Mycobacterium tuberculosis H37Rv in using simulated dose of at 100 mg assessed as time during compound concentration exceeds MIC of 0.03125 ug/ml assuming 15% unbound compound concentration by one compartment human pharmacokinetic model. The class given is functional. The method in brief:
as §1

Data set [6] has as its system Mycobacterium tuberculosis. The data set can be described thus: fT>MIC for >= 1 log reduction in CFU count in Mycobacterium tuberculosis H37Rv in using simulated dose of at 100 mg assessed as time during compound concentration exceeds MIC of 0.06250 ug/ml assuming 5% unbound compound concentration by one compartment human pharmacokinetic model. It is filed as functional. The method in brief:
as §1

Data set [7] concerns Mycobacterium tuberculosis. The data set can be described thus: fT>MIC for >= 1 log reduction in CFU count in Mycobacterium tuberculosis H37Rv in using simulated dose of at 400 mg assessed as time during compound concentration exceeds MIC of 0.06250 ug/ml assuming 5% unbound compound concentration by one compartment human pharmacokinetic model. The class given is functional. Put shortly: (§2)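 Human steady-state simulation: one-compartment PK model fitted to patient data, chosen by AIC. Median PK parameters used to simulate total and free concentrations, assuming 5, 7, 10 or 15% unbound, for 100, 200 and 400 mg once daily. Free levels compared with MICs of 0.03125 to 0.25 µg/ml to give %T>MIC; T>MIC is the cumulative percentage of the dosing interval above MIC.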

The subject of data set [8] is Mycobacterium tuberculosis. The data set can be described thus: fT>MIC for >= 1 log reduction in CFU count in Mycobacterium tuberculosis H37Rv in using simulated dose of at 100 mg assessed as time during compound concentration exceeds MIC of 0.06250 ug/ml assuming 7% unbound compound concentration by one compartment human pharmacokinetic model. It is filed as functional. The method in brief: as §1

Data set [9] concerns Mycobacterium tuberculosis. The data set can be described thus: fT>MIC for >= 1 log reduction in CFU count in Mycobacterium tuberculosis H37Rv in using simulated dose of at 200 mg assessed as time during compound concentration exceeds MIC of 0.06250 ug/ml assuming 7% unbound compound concentration by one compartment human pharmacokinetic model. The class given is functional. The method in brief:
as §1

Data set [10] concerns Mycobacterium tuberculosis. The data set can be described thus: fT>MIC for >= 1 log reduction in CFU count in Mycobacterium tuberculosis H37Rv in using simulated dose of at 200 mg assessed as time during compound concentration exceeds MIC of 0.06250 ug/ml assuming 10% unbound compound concentration by one compartment human pharmacokinetic model. The class given is functional. The method in brief: as §1

Data set [11] has as its system Mycobacterium tuberculosis. The data set can be described thus: fT>MIC for >= 1 log reduction in CFU count in Mycobacterium tuberculosis H37Rv in using simulated dose of at 400 mg assessed as time during compound concentration exceeds MIC of 0.06250 ug/ml assuming 10% unbound compound concentration by one compartment human pharmacokinetic model. The class given is functional. The method in brief: as §1

The test system of data set [12] is Mycobacterium tuberculosis. The data set can be described thus: fT>MIC for >= 1 log reduction in CFU count in Mycobacterium tuberculosis H37Rv in using simulated dose of at 100 mg assessed as time during compound concentration exceeds MIC of 0.06250 ug/ml assuming 15% unbound compound concentration by one compartment human pharmacokinetic model. It is filed as functional. The method in brief:
as §1

The subject of data set [13] is Mycobacterium tuberculosis. The data set can be described thus: fT>MIC for >= 1 log reduction in CFU count in Mycobacterium tuberculosis H37Rv in using simulated dose of at 200 mg assessed as time during compound concentration exceeds MIC of 0.12500 ug/ml assuming 7% unbound compound concentration by one compartment human pharmacokinetic model. It is filed as functional. Put shortly:
as §1

The subject of data set [14] is Mycobacterium tuberculosis. The data set can be described thus: fT>MIC for >= 1 log reduction in CFU count in Mycobacterium tuberculosis H37Rv in using simulated dose of at 100 mg assessed as time during compound concentration exceeds MIC of 0.12500 ug/ml assuming 15% unbound compound concentration by one compartment human pharmacokinetic model. The class given is functional. The method in brief: as §1

The test system of data set [15] is Mycobacterium tuberculosis. The data set can be described thus: fT>MIC for >= 1 log reduction in CFU count in Mycobacterium tuberculosis H37Rv in using simulated dose of at 400 mg assessed as time during compound concentration exceeds MIC of 0.12500 ug/ml assuming 15% unbound compound concentration by one compartment human pharmacokinetic model. It is filed as functional. The method in brief: as §2

The test system of data set [16] is Mycobacterium tuberculosis. The data set can be described thus: fT>MIC for >= 1 log reduction in CFU count in Mycobacterium tuberculosis H37Rv in using simulated dose of at 100 mg assessed as time during compound concentration exceeds MIC of 0.25000 ug/ml assuming 5% unbound compound concentration by one compartment human pharmacokinetic model. The class given is functional. The method in brief:
as §1

Data set [17] deals with Mycobacterium tuberculosis. The data set can be described thus: fT>MIC for >= 1 log reduction in CFU count in Mycobacterium tuberculosis H37Rv in using simulated dose of at 100 mg assessed as time during compound concentration exceeds MIC of 0.25000 ug/ml assuming 7% unbound compound concentration by one compartment human pharmacokinetic model. The class given is functional. Put shortly:
as §1

Data set [18] relates to Mycobacterium tuberculosis. The data set can be described thus: fT>MIC for >= 1 log reduction in CFU count in Mycobacterium tuberculosis H37Rv in using simulated dose of at 100 mg assessed as time during compound concentration exceeds MIC of 0.25000 ug/ml assuming 15% unbound compound concentration by one compartment human pharmacokinetic model. It is filed as functional. Put shortly: as §1

The test system of data set [19] is Mycobacterium tuberculosis. The data set can be described thus: fT>MIC for >= 1 log reduction in CFU count in Mycobacterium tuberculosis H37Rv in using simulated dose of at 200 mg assessed as time during compound concentration exceeds MIC of 0.25000 ug/ml assuming 15% unbound compound concentration by one compartment human pharmacokinetic model. The class given is functional. Put shortly: as §1

A short description of data set [20]: Cmax in mouse at 100 or 50 mg/kg, po administered as single dose. The class given is ADME, organism-based. As to conditions: in vivo. More on the design: dose 50 mg/kg, route oral.
Data set [21] relates to Mycobacterium tuberculosis. The data set can be described thus: Antimicrobial activity against Mycobacterium tuberculosis H37Rv infected in BALB/c mouse assessed as bacteriostatic effect at 12.5 mg/kg, po administered as single dose. The class given is functional, organism-based. The arrangement: dose 12.5 mg/kg.

SMILES strings stand for the structures. Active and inactive are the calls of the source. No cut-off for these calls is given here.

A word on the Cmax: it is the highest concentration seen after dosing. For `O=[N+]([O-])c1cn2c(n1)OC[C@@H](OCc1ccc(OC(F)(F)F)cc1)C2` [PRETOMANID], in data set [1], the half-life was 4 h. Moreover, the “fT>MIC” value in data set [2] is 100%; in data set [3] it was 100%; in data set [4] it was 100%; in [5] it was 100%; in data set [6], 0%; in data set [7] it was 100%. In addition, the “fT>MIC” value in data set [8] was 0%; in data set [9], 67%; in data set [10] it was 100%; in [11] it was 100%; in data set [12] it was 67%; in [13], 4%. The “fT>MIC” value is reported as 6% in data set [14]; 100% in data set [15]; 0% in data set [16]; 0% in data set [17]; 0% in data set [18]; 6% in data set [19]. The peak concentration (Cmax) in [20] was 3800 ng/mL. Further, the outcome in data set [21] was Active.
